Bioassay records deposited in PubChem by Broad Institute.
The list is not random: actives were taken first. Their share in the collection is about 1.1%.
GSK3A inh: blocks human GSK-3 alpha kinase | ADP-Glo luminescence, 60 min | P49840 | 0.1% of 320,000 active | AID 2650 | inhibition, % at 10 µM;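 active means more than half of replicates show inhibition above 20%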;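 further: GST-tagged GSK-3 alpha with peptide substrate and 25 µM ATP; 0% = DMSO neutral wells and 100% = GW8510 positive control wells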
GSK3B inh: human GSK3beta kinase inhibition; activity score (negative = inhibition), % at 10 µM; P49841; 0.038% of 300,000 active; GST-GSK3beta kinase, ADP-Glo luminescence, 60 min; active compounds read low;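 active means more than half of replicate wells score below -50%, meaning over 50% inhibition versus plate controls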;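 further: 0% = median DMSO wells and -100% = median GW8510 positive control wells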
Target sequence (P49841 whole entry, looked up): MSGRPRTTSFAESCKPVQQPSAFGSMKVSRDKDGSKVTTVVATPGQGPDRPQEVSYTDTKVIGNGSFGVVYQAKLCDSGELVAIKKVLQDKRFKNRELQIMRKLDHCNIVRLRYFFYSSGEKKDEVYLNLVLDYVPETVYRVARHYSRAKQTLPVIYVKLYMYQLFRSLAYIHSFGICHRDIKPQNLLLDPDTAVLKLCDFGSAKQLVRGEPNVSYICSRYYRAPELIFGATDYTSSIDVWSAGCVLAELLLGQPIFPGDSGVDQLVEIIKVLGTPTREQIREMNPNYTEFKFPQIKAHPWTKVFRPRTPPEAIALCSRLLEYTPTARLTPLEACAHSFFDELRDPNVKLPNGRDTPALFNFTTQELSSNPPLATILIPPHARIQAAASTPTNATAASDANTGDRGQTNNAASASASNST
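Assay system: GST-tagged human GSK3beta kinase, cell-free; Input: 1.6 ng GSK3beta; Medium: Tris/MgCl2 kinase buffer; Timing: 60 min enzyme reaction, room temperature; Signal: ADP-Glo luminescence quantifying ADP generated by kinase; Evaluation: score relative to plate controls; Benchmarks: DMSO neutral wells and GW8510 at 20 µM as positive.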
SR-BI DiI-HDL act: activators of SR-BI mediated HDL lipid uptake | CHO ldlA[mSR-BI] cells, DiI-HDL uptake fluorescence, 3 h; 100 = double the neutral-control signal | activation, % at 12.5 µM | 0.096% of 320,000 active;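 active means mean replicate activation of at least 60% and every replicate at or above 60%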;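 further: 0% = median plate neutral-control signal and 100% = twice that signal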
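System: CHO ldlA[mSR-BI] cells / Medium: HEPES-buffered (25 mM, pH 7.4) F12 plus 0.5% BSA / Probe or stimulus: labelled HDL, 10 µg/mL / Doses: single compound concentration, delivered by pin transfer / Schedule: 3 h, 37 °C / Measured by: DiI fluorescence, bottom read / Measure: cell-associated DiI fluorescence as measure of HDL uptake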
SR-BI DiI inh: inhibitors of mouse SR-BI mediated HDL lipid uptake; Q61009; ldlA[mSR-BI] CHO cells, DiI-HDL uptake fluorescence, 3 h; inhibition, % at 12.5 µM; 0.96% of 320,000 active;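 active means mean replicate inhibition of at least 70% and a set share of replicates each scoring 70 or more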;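 further: 0% = median of neutral control wells and 100% = median of positive control wells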
CDK5 inh: blocks human CDK5/p35 kinase activity; Recombinant CDK5/p35, ADP-Glo luminescence, 60 min; inhibition, % at 10 µM; 0.01% of 330,000 active;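 active means highest replicate inhibition of at least 50% and at least 75% of replicates reaching 50%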;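 further: plate controls were DMSO neutral control for no effect and GW8510 at 10 µM for full effect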
* hit, by the source's call; · = no result given.

SMILES	GSK3A inh	GSK3B inh	SR-BI DiI-HDL act	SR-BI DiI inh	CDK5 inh
CCC1=NN(C(=O)c2ccc(C)cc2)C(O)(c2ccc(Br)cc2)C1 (configuration not stated)	3	1	103*	-103	-3
Cn1nccc1C(=O)N/N=C/c1c(O)ccc2ccccc12	-2	0	-105	105*	1
CCCC(=O)Nc1ccc(C(=O)Nc2cccc(OC)c2)cc1	-1	3	-74	74*	2
Cc1[nH]nc2c1C(c1ccc(F)cc1)C1=C(CC(C)(C)CC1=O)N2 (configuration not stated)	21	-56*	32	-32	1
O=C1CC2(CCN(C(=O)c3ccccc3[N+](=O)[O-])CC2)Oc2ccccc21	-3	5	13	-13	1
CCOC(=O)N1CCN(CC(=O)Nc2sc(CC)cc2C(=O)c2ccc(OC)cc2)CC1	-3	3	-35	35	0
COc1cc(NC(=O)c2ccccc2F)ccc1NC(=O)c1ccccc1Cl	·	0	-93	93*	3
COc1cc(OC)cc(-c2c(C#Cc3ccsc3)c3cc(-c4ccc5cc[nH]c5c4)ccc3n2C)c1	1	·	-72	72*	3
COc1ccc(NC(=O)C(=O)NCCN2CCN(C(=O)c3ccc(C(C)(C)C)cc3)CC2)cc1	4	3	-77	77*	-2
CC(C)CC(=NNC(=O)c1ccncc1)c1cc(Cl)ccc1O	·	·	-127	127*	1
COc1cc(C(=O)Oc2ccc(/C=N/NC(=O)c3ccncc3)cc2)cc(OC)c1OC	2	0	-73	73*	1
CC(C)=CCc1c(O)ccc2c1OC(c1ccc(O)c(O)c1)CC2=O (configuration not stated)	76*	-50*	-3	3	-1
O=C(N/N=C/c1ccc(OC(F)F)cc1OC(F)F)c1cccc(S(=O)(=O)N2CCOCC2)c1	-1	0	-83	83*	0
CC1CN(C/C(=N\O)C23CC4CC(CC(C4)C2)C3)CC(C)O1 (configuration not stated)	-2	2	-6	6	0
COc1ccc(-c2c(-c3cc(OC)cc(OC)c3)n(C)c3ccc(-c4ccc(N(C)C)nc4)cc23)cc1	-5	·	-83	83*	1
CCCCCC(=O)NC(=S)Nc1ccc(Br)cc1C	-3	6	70*	-70	-1
CCC(NC(=O)C1CCCC1)c1ccccc1 (configuration not stated)	0	1	7	-7	-3
NCc1cccc(CNc2ccc([N+](=O)[O-])cc2C(N)=O)c1	84*	·	0	0	20
CCOC(=O)C1(CCc2ccccc2)CCN(C(=O)C2CCOCC2)CC1	-2	3	-80	80*	-2
CC[C@@H]1CC=C[C@H]2[C@H]1C(=O)N(Cc1ccccc1)[C@H]2c1cc(C)ccc1F	·	-1	·	·	·
Cn1nc(C(=O)Nc2cccc(S(=O)(=O)N3CCCCC3)c2)c2ccccc2c1=O	·	·	-45	45	2
CCc1c(-c2ccccc2)[n+](=O)c2c(n1[O-])CCC2	2	2	19	-19	-2
CCN(CC)S(=O)(=O)c1ccc2[nH]c(=O)cc(C(=O)NCC3CCCO3)c2c1 (configuration not stated)	-1	0	8	-8	2
COc1ccccc1-n1c(SCC(=O)OC(C)C)nc2cccnc21	-1	-3	·	·	-2
CN1CCN(S(=O)(=O)NC[C@H]2O[C@@H](n3cnc4c(N)ncnc43)[C@H](O)[C@@H]2O)CC1	·	·	27	-27	0
SMILES	GSK3A inh	GSK3B inh	SR-BI DiI-HDL act	SR-BI DiI inh	CDK5 inh
C=CCNCc1ccc(C(=O)NCCCCCCC)cc1[N+](=O)[O-]	-2	-4	-46	46	-1
Cc1onc(-c2ccccc2)c1C(=O)Nc1sc2c(c1C#N)CCC(C)C2 (configuration not stated)	0	-5	-72	72*	1
CN(C)C=NC(=O)/C(C#N)=C1\CCc2ccccc2N1	52*	-34	19	-19	1
COCCNC(=O)c1ccc(NS(=O)(=O)c2ccc3[nH]c(=O)[nH]c3c2)cc1	-1	-4	13	-13	0
COc1ccc(C(=O)c2sc(Nc3ccccc3)c(C(=O)Nc3ccc(OC)c(OC)c3)c2N)cc1	-1	-1	·	·	1
Cc1cc(NC(=O)c2sc(Nc3cccc(C(F)(F)F)c3)nc2N)no1	7	-2	-56	56	-1
CSc1cccc(NC(=S)NCCCN2CCN(c3ccc(F)cc3)CC2)c1	-1	0	201*	-201	-1
COc1cccc(/C=N/NC(=O)c2cc(-c3ccccn3)nc3ccccc23)c1O	-1	·	-103	103*	1
CC(=O)N1N=C(c2ccc(Cl)cc2)CC1c1ccc([N+](=O)[O-])cc1 (configuration not stated)	-1	2	-33	33	1
CNC(=O)COC(=O)CCC(=O)c1cccs1	0	-3	24	-24	0
CCOc1ccccc1N(CC(=O)Nc1c(C)n(C)n(-c2ccccc2)c1=O)S(=O)(=O)c1ccccc1	-1	1	71*	-71	-1
COCCOC(=O)c1c(NC(=O)CN2CCCc3ccccc32)sc(C(N)=O)c1C	-2	0	-23	23	-1
O=[N+]([O-])c1cc(C(F)(F)F)cc([N+](=O)[O-])c1Sc1n[nH]c(C(F)(F)F)n1	1	1	6	-6	0
CCOc1ccc(NC(=O)/C(C#N)=C\c2ccc(N3CCCC3)c(C)c2)cc1	·	·	-101	101*	-3
COc1ccc(OC)c(/C=N/NC(=O)c2ccncc2)c1	3	5	1	-1	2
CNc1sc(C(=O)c2ccc(F)cc2)c(N)c1-c1nc2ccccc2s1	4	-1	-90	90*	3
Cc1ccnc(NC(=S)NC(=O)c2ccco2)c1	·	0	64*	-64	2
O=C(NC(=S)Nc1cccc(NC(=S)NC(=O)c2ccccc2)c1)c1ccccc1	·	·	-72	72*	0
C=CCn1c(SCC(=O)Nc2ccc(Cl)cn2)nnc1C1CC1	32	-2	10	-10	-2
O=C(CN1CCN(S(=O)(=O)c2ccccc2F)CC1)Nc1ccnn1C1CCCC1	16	·	1	-1	-3
COc1ccc(C(OC(=O)c2ccco2)C(=O)NC2CCCCC2)cc1OC (configuration not stated)	·	3	336*	-336	-1
Cc1cc(-c2ccccc2)nc(N/N=C/c2ccc(O)cc2)n1	·	·	-79	79*	0
CC(OC(=O)C1=COCCO1)C(=O)Nc1ccccc1C#N (configuration not stated)	1	3	-1	1	1
Cc1nc(NC(=O)CC(C)C)sc1-c1csc(Nc2ccc(Cl)cc2)n1	0	0	-73	73*	1
COc1ccc(OC)c(/C=N/N2CCN(c3ccc(Cl)cc3)CC2)c1	-1	-3	148*	-148	-1
COc1cc(OC)c(C(=O)NC2CCCc3ccccc32)cc1OC (configuration not stated)	2	4	-14	14	-1
